# Assay results published in ChEMBL document CHEMBL1148900, “Isolation and characterization of five new tetrasaccharide glycosides from the roots of Ipomoea stans and their cytotoxic activity” (2004).
# Calls of active or inactive are those of the source. The calls are words filed in the database; no cut-off is given here.
# How the values were obtained:
# Assay type in all cases: functional
# HCT-15 = experiment: Cytotoxicity against human HCT15 cells after 72 hrs; settings: for EC50: HCT-15, 72 h, read-out: ED50 (the source's name)
# Method in brief: (§1)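 Cells kept in RPMI with 10% FBS at 37 °C, 5% CO₂, 100% humidity. Log-phase cells were exposed in triplicate to 0.5–100 μg/mL of compound for 72 h at 37 °C. Cell concentration was measured by protein analysis. ED₅₀ (dose inhibiting 50% of control growth) was read from a semilog plot of concentration (μg/mL) against percent viable cells.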
# OVCAR-5 = experiment: Cytotoxicity against human OVCAR5 cells after 72 hrs; settings: OVCAR-5, 72 h, read-out: ED50 (the source's name); method in brief: as §1
# UISO-SQC1 = experiment: (§2) Cytotoxicity against human UISO-SQC1 cells after 72 hrs; method in brief: as §1
# [1] = as §2; settings: UISO-SQC1, 72 h, read-out: ED50 (the source's name); method in brief: as §1
SMILES,EC50 (HCT-15),EC50 (OVCAR-5),Activity (HCT-15),Activity (UISO-SQC1),EC50 [1]
CCCCC[C@H]1CCCCCCCCCC(=O)O[C@@H]2[C@@H](O[C@@H]3O[C@H](C)[C@@H](OC(=O)C(C)C(C)O)[C@H](O)[C@H]3O)[C@H](C)O[C@@H](O[C@H]3[C@H](O[C@H]4[C@H](O1)O[C@H](C)[C@@H](O)[C@@H]4O)O[C@H](COC(=O)C(C)C(C)O)[C@@H](O)[C@@H]3O)[C@@H]2OC(=O)C(C)C (some centres not stated) [STANSIN 1],> 24 µg/mL,> 25 µg/mL,–,–,–
CCCCC[C@H]1CCCCCCCCCC(=O)O[C@@H]2[C@@H](O[C@@H]3O[C@H](C)[C@@H](OC(=O)C(C)C(C)O)[C@H](O)[C@H]3O)[C@H](C)O[C@@H](O[C@H]3[C@H](O[C@H]4[C@H](O1)O[C@H](C)[C@@H](O)[C@@H]4O)O[C@H](COC(=O)C(C)C(C)O)[C@@H](O)[C@@H]3O)[C@@H]2OC(=O)CC(C)C (some centres not stated) [STANSIN 2],> 24 µg/mL,> 25 µg/mL,–,–,–
CCCCC[C@H]1CCCCCCCCCC(=O)O[C@@H]2[C@@H](O[C@@H]3O[C@H](C)[C@@H](OC(=O)C(C)C(C)O)[C@H](O)[C@H]3O)[C@H](C)O[C@@H](O[C@H]3[C@H](O[C@H]4[C@H](O1)O[C@H](C)[C@@H](O)[C@@H]4O)O[C@H](COC(=O)C(C)C(C)O)[C@@H](O)[C@@H]3O)[C@@H]2OC(=O)C(C)CC (some centres not stated) [STANSIN 3],> 24 µg/mL,> 25 µg/mL,–,–,–
CCCCC[C@H]1CCCCCCCCCC(=O)O[C@@H]2[C@@H](O[C@@H]3O[C@H](C)[C@@H](OC(=O)C(C)C)[C@H](O)[C@H]3O)[C@H](C)O[C@@H](O[C@H]3[C@H](O[C@H]4[C@H](O1)O[C@H](C)[C@@H](O)[C@@H]4O)O[C@H](CO)[C@@H](O)[C@@H]3O)[C@@H]2OC(=O)C(C)CC (some centres not stated) [STANSIN 4],–,5.5 µg/mL,inactive,inactive,–
CCCCC[C@H]1CCCCCCCCCC(=O)O[C@@H]2[C@@H](O[C@@H]3O[C@H](C)[C@@H](OC(=O)C(C)CC)[C@H](O)[C@H]3O)[C@H](C)O[C@@H](O[C@H]3[C@H](O[C@H]4[C@H](O1)O[C@H](C)[C@@H](O)[C@@H]4O)O[C@H](CO)[C@@H](O)[C@@H]3O)[C@@H]2OC(=O)C(C)CC (some centres not stated) [STANSIN 5],24 µg/mL,1.5 µg/mL,–,–,4 µg/mL
